Experimental data: ChEMBL document CHEMBL3085650, “Extending the record of bis-γ-pyrone polypropionates from marine pulmonate mollusks” (J Nat Prod, 2013)

What was measured:
[1] = Growth inhibition of human U373 cells after 72 hrs by MTT assay; type: functional, cell-based, U-373MG ATCC; conditions: U373 MG
Procedure, shortened: (§1)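 Human cancer cell lines (from ATCC, ECACC or DSMZ) cultured 72 h with compound; viable cells measured by MTT colorimetric assay, where mitochondrial succinate dehydrogenase reduces yellow MTT to blue formazan, read by spectrophotometry. Optical density of treated versus control cells gives growth inhibition, expressed as IC50 (μM). Camptothecin and etoposide served as reference compounds.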

[2] = Growth inhibition of human Hs683 cells after 72 hrs by MTT assay; type: functional, cell-based; conditions: Hs 683, 72 h; procedure, shortened: as §1
PC-3 = experiment: Growth inhibition of human PC3 cells after 72 hrs by MTT assay; type: functional, cell-based; conditions: PC-3, 72 h; procedure, shortened: as §1
A549 = experiment: Growth inhibition of human A549 cells after 72 hrs by MTT assay; type: functional, cell-based; conditions: A549, 72 h; procedure, shortened: as §1
SK-MEL-28 = experiment: Growth inhibition of human SK-MEL-28 cells after 72 hrs by MTT assay; type: functional, cell-based; conditions: SK-MEL-28, 72 h; procedure, shortened: as §1
MCF7 = experiment: Growth inhibition of human MCF7 cells after 72 hrs by MTT assay; type: functional, cell-based; conditions: MCF7, 72 h; procedure, shortened: as §1

Row | Compound | IC50 [1] [µM] | IC50 [2] [µM] | IC50 (PC-3) [µM] | IC50 (A549) [µM] | IC50 (SK-MEL-28) [µM] | IC50 (MCF7) [µM]
1 | CCC(=O)O[C@@H](/C(C)=C/[C@@H](C)c1oc(CC)c(C)c(=O)c1C)[C@H](C)[C@@H](OC(=O)CC(C)C)[C@@H](C)c1oc([C@@H](C)[C@H](CC)OC(C)=O)c(C)c(=O)c1C | 9 | 3 | 2 | 3 | 7 | 4
2 | CCC(=O)O[C@@H](/C(C)=C/[C@@H](C)c1oc(CC)c(C)c(=O)c1C)[C@H](C)[C@@H](OC(=O)CC(C)C)[C@@H](C)c1oc([C@@H](C)[C@@H](O)CC)c(C)c(=O)c1C | 21 | 13 | 3 | 12 | 25 | 12
3 | CCc1oc([C@H](C)/C=C(\C)[C@H](OC(C)=O)[C@H](C)[C@@H](OC(=O)CC(C)C)[C@@H](C)c2oc([C@@H](C)[C@H](CC)OC(C)=O)c(C)c(=O)c2C)c(C)c(=O)c1C | 32 | 24 | 7 | 28 | 33 | 25
4 | CCc1oc([C@H](C)/C=C(\C)[C@H](OC(C)=O)[C@H](C)[C@@H](OC(=O)CC(C)C)[C@@H](C)c2oc([C@@H](C)[C@@H](O)CC)c(C)c(=O)c2C)c(C)c(=O)c1C | 21 | 30 | 3 | 15 | 25 | 15
5 | CCc1oc([C@H](C)/C=C(\C)[C@H](O)[C@H](C)[C@@H](OC(=O)CC(C)C)[C@@H](C)c2oc([C@@H](C)[C@@H](O)CC)c(C)c(=O)c2C)c(C)c(=O)c1C | > 100 | > 100 | > 100 | > 100 | > 100 | > 100
6 | CCC(=O)[C@@H](C)c1oc([C@H](C)[C@@H]2O[C@](O)([C@@H](C)c3oc(CC)c(C)c(=O)c3C)[C@@H](C)[C@@H](O)[C@@H]2C)c(C)c(=O)c1C | > 100 | > 100 | 82 | > 100 | > 100 | 87
7 | CCC(=O)[C@H](C)c1oc([C@H](C)[C@@H]2O[C@](O)([C@@H](C)c3oc(CC)c(C)c(=O)c3C)[C@@H](C)[C@@H](O)[C@@H]2C)c(C)c(=O)c1C | > 100 | > 100 | > 100 | > 100 | > 100 | > 100
8 | CCC(=O)[C@H](C)c1oc([C@H](C)[C@@H]2O[C@](O)([C@@H](C)c3oc(CC)c(C)c(=O)c3C)[C@@H](C)[C@@H](OC(=O)CC(C)C)[C@@H]2C)c(C)c(=O)c1C | 25 | 23 | 16 | 26 | 23 | 21
9 | CC[C@@]1(O)C(=O)OCc2c1cc1n(c2=O)Cc2cc3ccccc3nc2-1 [CAMPTOTHECIN] | 0.015 | < 0.01 | 0.01 | < 0.01 | < 0.01 | < 0.01
10 | COc1cc([C@@H]2c3cc4c(cc3[C@@H](O[C@@H]3O[C@@H]5CO[C@@H](C)O[C@H]5[C@H](O)[C@H]3O)[C@H]3COC(=O)[C@H]23)OCO4)cc(OC)c1O [ETOPOSIDE] | 25 | 2 | > 100 | 2 | 3 | 4
